Source: ChEMBL document CHEMBL1914434, “Synthesis, computational studies and preliminary pharmacological evaluation of 2-[4-(aryl substituted) piperazin-1-yl] N, N-diphenylacetamides as potential antipsychotics” (Eur J Med Chem, 2011)

Tests used:
Mus musculus [1] = experiment: Antipsychotic activity in ip dosed Swiss albino mouse assessed as inhibition of 5-hydoxytryptophan-induced head twitches behavior administered 30 mins prior to 5-hydoxytryptophan challenge measured at 10 mins intervals for 30 mins after 20 mins post dose; type: functional
Method in brief: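 Mice (n = 6/group) pretreated with pargyline 75 mg/kg i.p. to slow 5-HTP breakdown; test compound given i.p. 30 min later, then 5-HTP 50 mg/kg i.p. after a further 30 min. Head twitches scored at 10 min intervals for 30 min from 20 min post-5-HTP. Data as mean ± SEM total score; ED50 (mg/kg, i.p.); Kruskal-Wallis or one-way ANOVA vs control.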

Mus musculus [2] = experiment: Antipsychotic activity in ip dosed Swiss albino mouse assessed as inhibition of apomorphine-induced mesh climbing response administered 10 mins prior to apomorphine challenge measured at 5 mins intervals for up to 20 mins after 10 mins post dose; type: functional
Method in brief: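 Groups of six mice given test compound, saline (control) or clozapine i.p.; apomorphine 2.5 mg/kg i.p. 10 min later. Mesh climbing scored (0 = no paws on cage) at 5 min intervals for 20 min from 10 min post-apomorphine, maximum total score 20. Mean ± SEM; ED50 (mg/kg, i.p.); Kruskal-Wallis or one-way ANOVA vs control.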

Mus musculus [3] = organism: Mus musculus; experiment: Toxicity in albino mouse assessed as induction of catalepsy measured at 30 mins intervals until 240 mins; type: organism-based; conditions: in vivo
Method in brief: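 Test drug given i.p. to albino mice (n = 6) in place of haloperidol reference (1.0 mg/kg i.p.). Bar test: time (s) holding forelimbs extended on 4 cm high, 1.0 cm diameter wooden bar, cut-off 1100 s, read at 30 min intervals to 120 min and at 240 min. Run 10.00–16.00 h, quiet room, 23–25 °C. ED50 (mg/kg, i.p.).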

O=C(CN1CCN(c2ccc(Cl)c(Cl)c2)CC1)N(c1ccccc1)c1ccccc1
ED50 (Mus musculus [1]): > 20 mg/kg
ED50 (Mus musculus [2]): 24 mg/kg
ED50 (Mus musculus [3]): 45 mg/kg

O=C(CN1CCN(c2ccc(F)cc2)CC1)N(c1ccccc1)c1ccccc1
ED50 (Mus musculus [1]): 20 mg/kg
ED50 (Mus musculus [2]): 13.4 mg/kg
ED50 (Mus musculus [3]): > 40 mg/kg

Cc1cccc(N2CCN(CC(=O)N(c3ccccc3)c3ccccc3)CC2)c1C
ED50 (Mus musculus [1]): > 30 mg/kg
ED50 (Mus musculus [2]): 28.5 mg/kg
ED50 (Mus musculus [3]): > 40 mg/kg

CN1CCN(C2=Nc3cc(Cl)ccc3Nc3ccccc32)CC1 [CLOZAPINE]
ED50 (Mus musculus [1]): 2.8 mg/kg
ED50 (Mus musculus [2]): 8.7 mg/kg

O=C(CN1CCN(c2ccc([N+](=O)[O-])cc2)CC1)N(c1ccccc1)c1ccccc1
ED50 (Mus musculus [1]): > 40 mg/kg
ED50 (Mus musculus [2]): 30 mg/kg
ED50 (Mus musculus [3]): > 40 mg/kg

O=C(CN1CCN(c2ccccc2)CC1)N(c1ccccc1)c1ccccc1
ED50 (Mus musculus [1]): 27 mg/kg
ED50 (Mus musculus [2]): 20.5 mg/kg
ED50 (Mus musculus [3]): 50 mg/kg

O=C(CN1CCN(c2cccc(C(F)(F)F)c2)CC1)N(c1ccccc1)c1ccccc1
ED50 (Mus musculus [1]): 30 mg/kg
ED50 (Mus musculus [2]): 21.3 mg/kg
ED50 (Mus musculus [3]): 48 mg/kg

COc1cccc(N2CCN(CC(=O)N(c3ccccc3)c3ccccc3)CC2)c1
ED50 (Mus musculus [1]): 15.5 mg/kg
ED50 (Mus musculus [2]): 10 mg/kg
ED50 (Mus musculus [3]): 55.4 mg/kg

O=C(CN1CCN(c2cccc(Cl)c2)CC1)N(c1ccccc1)c1ccccc1
ED50 (Mus musculus [1]): 18 mg/kg
ED50 (Mus musculus [2]): 16.5 mg/kg
ED50 (Mus musculus [3]): 48.4 mg/kg

Cc1ccc(N2CCN(CC(=O)N(c3ccccc3)c3ccccc3)CC2)cc1
ED50 (Mus musculus [1]): 31.2 mg/kg
ED50 (Mus musculus [2]): > 20 mg/kg
ED50 (Mus musculus [3]): > 40 mg/kg

COc1ccccc1N1CCN(CC(=O)N(c2ccccc2)c2ccccc2)CC1
ED50 (Mus musculus [1]): 12.7 mg/kg
ED50 (Mus musculus [2]): 8.2 mg/kg
ED50 (Mus musculus [3]): 50.4 mg/kg
